As usually defined, the logP is the decadic logarithm of the partition coefficient of the neutral form, usually between octanol and water. As a reminder, the IC50 is the concentration that inhibits the measured activity by half.

Active and inactive are the calls of the source. The calls are words filed in the database; no cut-off is given here.

Data set [1] can be described thus: Lipophilicity, log P of compound. Type of data set: physicochemical. The settings on record: octanol/water.
Data set [2] concerns Trypanosoma cruzi. Kind of data set: Trypanocidal activity against trypamostigote form of Trypanosoma cruzi Y infected in African green monkey Vero cells after 24 hrs by neubauer chamber method. It is filed as functional, organism-based. A digest of the protocol: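 Y strain trypomastigotes harvested from Vero cell supernatants, 4 × 10^5 cells/well, compounds in triplicate, benznidazole as positive control. Incubated 24 h at 37 °C, 5% CO2. Motile parasites counted in a Neubauer chamber; untreated wells = 100%. IC50 by nonlinear regression over at least seven concentrations.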

Data set [3] has as its system Trypanosoma cruzi. Kind of data set: Trypanocidal activity against epimastigote form of Trypanosoma cruzi Dm28c after 11 days by neubauer chamber method. It is filed as functional. The settings on record: 264 h.
A short description of data set [4]: Cytotoxicity against BALB/c mouse splenocytes assessed as highest non-toxic concentration causing >90 % incorporation of [3H]-thymidine after 24 hrs by beta counting method. Type of data set: cell-based, Splenocyte. The settings on record: read-out: MNTD90. A digest of the protocol:
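BALB/c mouse splenocytes at 5 × 10^6 cells/well in RPMI-1640 with 10% inactivated FBS. Compounds were dissolved in DMSO (10 mg/mL stock) and serially diluted to 1.0, 5.0, 10, 25, 50 and 100 (final), in triplicate. Controls were saponin and medium with DMSO. 3H-thymidine was added, then 24 h at 37 °C, 5% CO2, and beta counting. Untreated = 100%; >90% incorporation counted as nontoxic.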

The subject of data set [5] is Trypanosoma cruzi. Kind of data set: Induction of ultrastructural changes in trypamostigote form of Trypanosoma cruzi Y assessed as blebs in flagellum at IC50 after 24 hrs by scanning electron microscopic analysis. It is filed as functional, organism-based. In short, it runs like this: (§1)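 Trypomastigotes cultured 24 h in RPMI 1640 (pH 7.5, 20 mM HEPES, 10% FBS, penicillin/streptomycin) with compound at two concentrations (1× and 2×). Washed in PBS and fixed in glutaraldehyde/formaldehyde in 0.1 M cacodylate pH 6.8, then OsO4 postfixed. Dehydrated in graded ethanol, CO2 critical-point dried, gold-coated and examined by SEM against untreated controls.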

The subject of data set [6] is Trypanosoma cruzi. Kind of data set: Induction of apoptosis in trypamostigote form of Trypanosoma cruzi Y assessed as late apoptotic cells after 24 hrs by Annexin V-FITC/propidium iodide staining based flow cytometry. It is filed as functional, organism-based. In short, it runs like this: (§2)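 Trypomastigotes (1 × 10^7) incubated 24 h at 37 °C with or without compound. Then labelled with annexin V-FITC and propidium iodide using a kit per the manufacturer's instructions and analysed by flow cytometry. Two independent experiments, each concentration in duplicate; comparison against untreated cells.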

In data set [7] the test system is Trypanosoma cruzi. Kind of data set: Induction of ultrastructural changes in trypamostigote form of Trypanosoma cruzi Y assessed as abnormal chromatin condensation at 2 times IC50 after 24 hrs by uranyl acetate/lead citrate staining based transmission electron microscopic analysis. Type of data set: functional, organism-based. A digest of the protocol:
(§3)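 Trypomastigotes exposed for 24 h in RPMI 1640 (pH 7.5, 20 mM HEPES, 10% FBS, antibiotics) with compound at 1× or 2× the set concentration. Fixed in 2.5% glutaraldehyde, 4% formaldehyde, 0.1 M cacodylate pH 6.8, postfixed in 2% OsO4. Acetone-dehydrated, epon-embedded, sections stained with uranyl acetate/lead citrate and examined by TEM against untreated parasites.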

Data set [8] is described as follows: Selectivity index, ratio of MNTD90 for cytotoxicity against BALB/c mouse splenocytes to IC50 for trypamostigote form of Trypanosoma cruzi Y infected in African green monkey Vero cells. It is filed as toxicity, cell-based. The settings on record: read-out: Selectivity Index.
For data set [9], the system named is Trypanosoma cruzi. Kind of data set: Induction of ultrastructural changes in trypamostigote form of Trypanosoma cruzi Y assessed as intense cytoplasmic vacuolization at 2 times IC50 after 24 hrs by uranyl acetate/lead citrate staining based transmission electron microscopic analysis. It is filed as functional, organism-based. A digest of the protocol:
as §3

The test system of data set [10] is Trypanosoma cruzi. Kind of data set: Induction of apoptosis in trypamostigote form of Trypanosoma cruzi Y assessed as early apoptotic cells after 24 hrs by Annexin V-FITC/propidium iodide staining based flow cytometry. Type of data set: functional, organism-based. In short, it runs like this: as §2
Data set [11] has as its system Trypanosoma cruzi. Kind of data set: Induction of ultrastructural changes in trypamostigote form of Trypanosoma cruzi Y assessed as alterations in reservosome at 2 times IC50 after 24 hrs by uranyl acetate/lead citrate staining based transmission electron microscopic analysis. Type of data set: functional, organism-based. A digest of the protocol: as §3
Data set [12] deals with Trypanosoma cruzi. Kind of data set: Induction of apoptosis in trypamostigote form of Trypanosoma cruzi Y assessed as necrotic cells at 5 uM after 24 hrs by Annexin V-FITC/propidium iodide staining based flow cytometry. It is filed as functional, organism-based. A digest of the protocol:
as §2
Background: In flow cytometry, cells or beads pass a laser one at a time.

Data set [13] deals with Trypanosoma cruzi. Kind of data set: Induction of ultrastructural changes in trypamostigote form of Trypanosoma cruzi Y assessed as intense cytoplasmic vacuolization at IC50 after 24 hrs by uranyl acetate/lead citrate staining based transmission electron microscopic analysis. Type of data set: functional, organism-based. In short, it runs like this:
as §3

Data set [14] concerns Trypanosoma cruzi. Kind of data set: Induction of ultrastructural changes in trypamostigote form of Trypanosoma cruzi Y assessed as alterations in reservosome at IC50 after 24 hrs by uranyl acetate/lead citrate staining based transmission electron microscopic analysis. It is filed as functional, organism-based. In short, it runs like this:
as §3

In data set [15] the test system is Trypanosoma cruzi. Kind of data set: Induction of apoptosis in trypamostigote form of Trypanosoma cruzi Y assessed as late apoptotic cells at 25 uM after 24 hrs by Annexin V-FITC/propidium iodide staining based flow cytometry relative to untreated control. It is filed as functional. In short, it runs like this:
as §2

Data set [16] has as its system Trypanosoma cruzi. Kind of data set: Induction of ultrastructural changes in trypamostigote form of Trypanosoma cruzi Y assessed as loss of cytoplasmic material at IC50 after 24 hrs by uranyl acetate/lead citrate staining based transmission electron microscopic analysis. Type of data set: functional, organism-based. A digest of the protocol:
as §3

Data set [17] deals with Trypanosoma cruzi. Kind of data set: Induction of ultrastructural changes in trypamostigote form of Trypanosoma cruzi Y assessed as abnormal chromatin condensation at IC50 after 24 hrs by uranyl acetate/lead citrate staining based transmission electron microscopic analysis. Type of data set: functional, organism-based. A digest of the protocol:
as §3

Data set [18] has as its system Trypanosoma cruzi. Kind of data set: Induction of ultrastructural changes in trypamostigote form of Trypanosoma cruzi Y assessed as dilated endoplasmic reticulum at 2 times IC50 after 24 hrs by uranyl acetate/lead citrate staining based transmission electron microscopic analysis. Type of data set: functional, organism-based. In short, it runs like this: as §3
In data set [19] the test system is Trypanosoma cruzi. Kind of data set: Induction of ultrastructural changes in trypamostigote form of Trypanosoma cruzi Y assessed as shortening of flagellum at 2 times IC50 after 24 hrs by scanning electron microscopic analysis. It is filed as functional, organism-based. In short, it runs like this:
as §1

Data set [20] has as its system Trypanosoma cruzi. Kind of data set: Induction of apoptosis in trypamostigote form of Trypanosoma cruzi Y assessed as late apoptotic cells at 5 uM after 24 hrs by Annexin V-FITC/propidium iodide staining based flow cytometry. It is filed as functional, organism-based. In short, it runs like this: as §2
The test system of data set [21] is Trypanosoma cruzi. Kind of data set: Antitrypanosomal activity against trypamostigote form of Trypanosoma cruzi Y assessed as decrease in number of parasites after 24 hrs by scanning electron microscopic analysis. Type of data set: functional, organism-based. In short, it runs like this:
as §1

Data set [22] relates to Trypanosoma cruzi. Kind of data set: Induction of ultrastructural changes in trypamostigote form of Trypanosoma cruzi Y assessed as swelling of mitochondria at IC50 after 24 hrs by uranyl acetate/lead citrate staining based transmission electron microscopic analysis. Type of data set: functional, organism-based. A digest of the protocol:
as §3

Data set [23] deals with Trypanosoma cruzi. Kind of data set: Induction of apoptosis in trypamostigote form of Trypanosoma cruzi Y assessed as early apoptotic cells at 5 and 25 uM after 24 hrs by Annexin V-FITC/propidium iodide staining based flow cytometry. It is filed as functional, organism-based. In short, it runs like this:
as §2

Data set [24] relates to Trypanosoma cruzi. Kind of data set: Induction of apoptosis in trypamostigote form of Trypanosoma cruzi Y assessed as necrotic cells at 25 uM after 24 hrs by Annexin V-FITC/propidium iodide staining based flow cytometry relative to untreated control. Type of data set: functional. In short, it runs like this:
as §2

The subject of data set [25] is Trypanosoma cruzi. Kind of data set: Induction of apoptosis in trypamostigote form of Trypanosoma cruzi Y assessed as necrotic cells after 24 hrs by Annexin V-FITC/propidium iodide staining based flow cytometry. It is filed as functional, organism-based. A digest of the protocol:
as §2

For data set [26], the system named is Trypanosoma cruzi. Kind of data set: Induction of ultrastructural changes in trypamostigote form of Trypanosoma cruzi Y assessed as swelling of kinetoplast at 2 times IC50 after 24 hrs by uranyl acetate/lead citrate staining based transmission electron microscopic analysis. Type of data set: functional, organism-based. In short, it runs like this:
as §3

Regarding `O=C1c2ccccc2C(=O)N1Nc1nc(-c2ccc(-c3ccccc3)cc2)cs1`, in data set [1], the logP came to 5.66. The IC50 in data set [2] came to 27.5 µM; in data set [3], 4 µM. Also, in data set [4], the MNTC at 24 h came out at 252 µM.
On the same counts, the results for `O=C1c2ccccc2C(=O)N1Nc1nc(-c2ccc3ccccc3c2)cs1` are 4.98, 4.7 µM, 8 µM and 269 µM.
As for `O=C1c2ccccc2C(=O)N1C/C=N/N=c1\scc(-c2cccc([N+](=O)[O-])c2)n1-c1ccccc1`, the outcome in data set [5], in [7], in [9], in data set [11], in data set [13] and in [14] was Active. Moreover, the outcome in data set [16], in [17], in data set [18], in [19], in [22] and in data set [26] was Active. In addition, the Activity result in [6] was “Dose-dependent effect”; in data set [15], 11%; in data set [21], “Dose-dependent effect”; in [24] it was 11%; in [25] it was “Dose-dependent effect”. Besides, in data set [8], the selectivity ratio stood at 115. Also, the figures for the IC50 in data set [2] and in data set [3] were 0.9 µM and 6 µM, respectively. Besides, the result in data set [10], in data set [12], in data set [20] and in data set [23] was inactive. Besides, the MNTC at 24 h in data set [4] turned out to be 103 µM.
`O=C1c2ccccc2C(=O)N1C/C=N/N=c1\scc(-c2ccc([N+](=O)[O-])cc2)n1-c1ccccc1`: the selectivity ratio in data set [8] is 64.6. The results for the IC50 in [2] and in [3] were 3.2 µM and 12.2 µM, respectively. Moreover, the MNTC at 24 h in data set [4] came to 207 µM.
For the compound `O=C(Cn1ccnc1[N+](=O)[O-])NCc1ccccc1` [BENZNIDAZOLE], the selectivity ratio in data set [8] was 15.2. Moreover, in [2], the IC50 is 6.3 µM. For the same compound, the Activity in data set [15] and in data set [24] was 56% in each case.
In the case of `O=C1c2ccccc2C(=O)N1C/C=N/N=c1\scc(-c2ccc3ccccc3c2)n1-c1ccccc1`, the selectivity ratio in data set [8] is 410. Also, the IC50 in data set [2] was 0.5 µM; in data set [3], 11.9 µM. For the same compound, the MNTC at 24 h in data set [4] is 205 µM.
In [1], `O=C1c2ccccc2C(=O)N1Nc1nc(-c2ccccc2)cs1` yielded a logP of 3.98. Further, the IC50 in data set [2] worked out at 108 µM; in [3] it was 70.2 µM. Besides, in [4], the MNTC at 24 h is 3.1 µM.

The values are drawn from ChEMBL document CHEMBL3769360, “Phthalimido-thiazoles as building blocks and their effects on the growth and morphology of Trypanosoma cruzi” (Eur J Med Chem, 2016).
